# ChEMBL document CHEMBL5653631, “A Potent and Selective ULK1 Inhibitor Suppresses Autophagy and Sensitizes Cancer Cells to Nutrient Stress” (iScience, 2018)
# How the values were obtained:
# [1] = molecular target: Serine/threonine-protein kinase PLK3 (Homo sapiens) (UniProt Q9H4B4); assay: Inhibition of human recombinant PLK3 at 40 nM in presence of ATP by radiometric assay relative to control
# [2] = molecular target: Cyclin-dependent kinase 6 (Homo sapiens) (UniProt Q00534); assay: Inhibition of human recombinant CDK6 at 40 nM in presence of ATP by radiometric assay relative to control
# Sequence of Cyclin-dependent kinase 6 (Homo sapiens) (Q00534 whole entry): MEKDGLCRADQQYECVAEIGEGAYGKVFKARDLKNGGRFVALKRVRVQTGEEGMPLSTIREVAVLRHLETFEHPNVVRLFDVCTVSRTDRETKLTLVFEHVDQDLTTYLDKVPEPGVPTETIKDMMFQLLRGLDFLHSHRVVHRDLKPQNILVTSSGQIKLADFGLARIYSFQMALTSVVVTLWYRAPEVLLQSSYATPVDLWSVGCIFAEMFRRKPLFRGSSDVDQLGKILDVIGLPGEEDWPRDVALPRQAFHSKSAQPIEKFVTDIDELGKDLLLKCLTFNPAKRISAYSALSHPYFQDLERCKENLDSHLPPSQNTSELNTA
# [3] = molecular target: T1, Ephrin type-A receptor 3 (Homo sapiens) (UniProt P29320); assay: Inhibition of human recombinant EphA3 at 40 nM in presence of ATP by radiometric assay relative to control
# T1 sequence (whole entry): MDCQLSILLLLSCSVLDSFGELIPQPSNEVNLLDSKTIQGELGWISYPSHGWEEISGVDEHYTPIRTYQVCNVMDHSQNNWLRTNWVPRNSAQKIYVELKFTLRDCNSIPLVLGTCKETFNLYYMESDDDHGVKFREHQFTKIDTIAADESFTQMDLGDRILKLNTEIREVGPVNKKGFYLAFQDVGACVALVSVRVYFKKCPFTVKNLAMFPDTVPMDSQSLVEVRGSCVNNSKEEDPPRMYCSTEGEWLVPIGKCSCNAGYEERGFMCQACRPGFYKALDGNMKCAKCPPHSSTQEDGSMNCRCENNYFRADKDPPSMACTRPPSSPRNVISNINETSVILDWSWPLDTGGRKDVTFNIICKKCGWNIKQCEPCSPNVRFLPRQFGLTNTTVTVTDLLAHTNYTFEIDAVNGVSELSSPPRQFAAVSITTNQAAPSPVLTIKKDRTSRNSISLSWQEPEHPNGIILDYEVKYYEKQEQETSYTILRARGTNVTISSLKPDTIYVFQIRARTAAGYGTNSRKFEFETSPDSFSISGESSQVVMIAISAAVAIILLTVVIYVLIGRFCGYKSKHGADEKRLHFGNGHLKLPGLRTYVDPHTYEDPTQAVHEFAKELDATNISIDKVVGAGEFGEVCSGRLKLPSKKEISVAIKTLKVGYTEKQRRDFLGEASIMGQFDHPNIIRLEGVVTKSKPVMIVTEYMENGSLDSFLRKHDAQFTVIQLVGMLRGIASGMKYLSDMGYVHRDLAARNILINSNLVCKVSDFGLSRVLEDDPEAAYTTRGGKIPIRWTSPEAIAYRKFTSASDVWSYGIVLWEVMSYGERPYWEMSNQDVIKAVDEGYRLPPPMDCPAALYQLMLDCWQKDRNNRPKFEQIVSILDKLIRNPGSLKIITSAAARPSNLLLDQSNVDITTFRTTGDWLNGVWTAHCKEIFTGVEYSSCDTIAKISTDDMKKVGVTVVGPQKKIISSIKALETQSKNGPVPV
# [4] = molecular target: T2, Serine/threonine-protein kinase BRSK2 (Homo sapiens) (UniProt Q8IWQ3); assay: Inhibition of human recombinant BRSK2 at 40 nM related to control ULK1
# T2 sequence (whole entry): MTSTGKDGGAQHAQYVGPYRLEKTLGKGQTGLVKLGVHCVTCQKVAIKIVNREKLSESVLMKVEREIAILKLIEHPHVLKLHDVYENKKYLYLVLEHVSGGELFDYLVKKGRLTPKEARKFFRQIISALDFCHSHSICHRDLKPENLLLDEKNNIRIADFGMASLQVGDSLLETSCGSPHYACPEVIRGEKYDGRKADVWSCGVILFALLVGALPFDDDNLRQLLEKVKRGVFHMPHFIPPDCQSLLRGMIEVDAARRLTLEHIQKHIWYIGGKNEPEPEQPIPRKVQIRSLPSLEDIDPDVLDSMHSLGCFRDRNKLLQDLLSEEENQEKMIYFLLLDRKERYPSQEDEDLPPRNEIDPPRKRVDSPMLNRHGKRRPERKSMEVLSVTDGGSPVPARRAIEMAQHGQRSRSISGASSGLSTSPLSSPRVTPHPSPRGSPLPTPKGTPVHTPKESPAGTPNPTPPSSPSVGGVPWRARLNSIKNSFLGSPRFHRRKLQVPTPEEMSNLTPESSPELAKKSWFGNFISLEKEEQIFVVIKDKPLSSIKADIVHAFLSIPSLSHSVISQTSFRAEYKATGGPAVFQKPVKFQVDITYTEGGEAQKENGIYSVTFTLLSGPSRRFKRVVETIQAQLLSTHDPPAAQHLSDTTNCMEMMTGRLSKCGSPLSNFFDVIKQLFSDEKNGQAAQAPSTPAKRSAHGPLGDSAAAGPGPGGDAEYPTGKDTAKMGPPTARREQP
# [5] = molecular target: T3, Activin receptor type-1 (Homo sapiens) (UniProt Q04771); assay: Inhibition of human recombinant ALK2 at 15 nM in presence of ATP by radiometric assay relative to control
# T3 sequence (whole entry): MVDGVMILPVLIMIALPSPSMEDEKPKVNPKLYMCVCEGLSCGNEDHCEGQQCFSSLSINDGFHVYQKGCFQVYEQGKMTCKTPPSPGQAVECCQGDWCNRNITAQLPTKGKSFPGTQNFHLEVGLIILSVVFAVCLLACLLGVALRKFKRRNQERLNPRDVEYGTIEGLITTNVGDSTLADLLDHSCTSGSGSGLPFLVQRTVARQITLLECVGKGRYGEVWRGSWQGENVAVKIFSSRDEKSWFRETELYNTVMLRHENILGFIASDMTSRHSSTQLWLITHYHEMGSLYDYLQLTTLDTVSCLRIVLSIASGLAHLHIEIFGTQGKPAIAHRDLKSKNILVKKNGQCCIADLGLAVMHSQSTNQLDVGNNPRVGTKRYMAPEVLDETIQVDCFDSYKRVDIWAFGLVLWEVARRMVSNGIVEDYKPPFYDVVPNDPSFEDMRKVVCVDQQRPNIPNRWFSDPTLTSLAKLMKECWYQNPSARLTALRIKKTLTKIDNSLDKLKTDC
# How it was run: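 Panel of 327 recombinant human kinases, each assayed in vitro by radiometric activity assay in duplicate at a single inhibitor concentration per compound, chosen with reference to its ULK1 inhibition. Activity remaining was expressed as percent of vehicle control, and percent inhibition was calculated as 100 minus percent activity remaining.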
# [6] = molecular target: Serine/threonine-protein kinase WNK3 (Homo sapiens) (UniProt Q9BYP7); assay: Inhibition of human recombinant Wnk3 at 15 nM related to control ULK1
# Sequence of Serine/threonine-protein kinase WNK3 (Homo sapiens) (Q9BYP7 whole entry): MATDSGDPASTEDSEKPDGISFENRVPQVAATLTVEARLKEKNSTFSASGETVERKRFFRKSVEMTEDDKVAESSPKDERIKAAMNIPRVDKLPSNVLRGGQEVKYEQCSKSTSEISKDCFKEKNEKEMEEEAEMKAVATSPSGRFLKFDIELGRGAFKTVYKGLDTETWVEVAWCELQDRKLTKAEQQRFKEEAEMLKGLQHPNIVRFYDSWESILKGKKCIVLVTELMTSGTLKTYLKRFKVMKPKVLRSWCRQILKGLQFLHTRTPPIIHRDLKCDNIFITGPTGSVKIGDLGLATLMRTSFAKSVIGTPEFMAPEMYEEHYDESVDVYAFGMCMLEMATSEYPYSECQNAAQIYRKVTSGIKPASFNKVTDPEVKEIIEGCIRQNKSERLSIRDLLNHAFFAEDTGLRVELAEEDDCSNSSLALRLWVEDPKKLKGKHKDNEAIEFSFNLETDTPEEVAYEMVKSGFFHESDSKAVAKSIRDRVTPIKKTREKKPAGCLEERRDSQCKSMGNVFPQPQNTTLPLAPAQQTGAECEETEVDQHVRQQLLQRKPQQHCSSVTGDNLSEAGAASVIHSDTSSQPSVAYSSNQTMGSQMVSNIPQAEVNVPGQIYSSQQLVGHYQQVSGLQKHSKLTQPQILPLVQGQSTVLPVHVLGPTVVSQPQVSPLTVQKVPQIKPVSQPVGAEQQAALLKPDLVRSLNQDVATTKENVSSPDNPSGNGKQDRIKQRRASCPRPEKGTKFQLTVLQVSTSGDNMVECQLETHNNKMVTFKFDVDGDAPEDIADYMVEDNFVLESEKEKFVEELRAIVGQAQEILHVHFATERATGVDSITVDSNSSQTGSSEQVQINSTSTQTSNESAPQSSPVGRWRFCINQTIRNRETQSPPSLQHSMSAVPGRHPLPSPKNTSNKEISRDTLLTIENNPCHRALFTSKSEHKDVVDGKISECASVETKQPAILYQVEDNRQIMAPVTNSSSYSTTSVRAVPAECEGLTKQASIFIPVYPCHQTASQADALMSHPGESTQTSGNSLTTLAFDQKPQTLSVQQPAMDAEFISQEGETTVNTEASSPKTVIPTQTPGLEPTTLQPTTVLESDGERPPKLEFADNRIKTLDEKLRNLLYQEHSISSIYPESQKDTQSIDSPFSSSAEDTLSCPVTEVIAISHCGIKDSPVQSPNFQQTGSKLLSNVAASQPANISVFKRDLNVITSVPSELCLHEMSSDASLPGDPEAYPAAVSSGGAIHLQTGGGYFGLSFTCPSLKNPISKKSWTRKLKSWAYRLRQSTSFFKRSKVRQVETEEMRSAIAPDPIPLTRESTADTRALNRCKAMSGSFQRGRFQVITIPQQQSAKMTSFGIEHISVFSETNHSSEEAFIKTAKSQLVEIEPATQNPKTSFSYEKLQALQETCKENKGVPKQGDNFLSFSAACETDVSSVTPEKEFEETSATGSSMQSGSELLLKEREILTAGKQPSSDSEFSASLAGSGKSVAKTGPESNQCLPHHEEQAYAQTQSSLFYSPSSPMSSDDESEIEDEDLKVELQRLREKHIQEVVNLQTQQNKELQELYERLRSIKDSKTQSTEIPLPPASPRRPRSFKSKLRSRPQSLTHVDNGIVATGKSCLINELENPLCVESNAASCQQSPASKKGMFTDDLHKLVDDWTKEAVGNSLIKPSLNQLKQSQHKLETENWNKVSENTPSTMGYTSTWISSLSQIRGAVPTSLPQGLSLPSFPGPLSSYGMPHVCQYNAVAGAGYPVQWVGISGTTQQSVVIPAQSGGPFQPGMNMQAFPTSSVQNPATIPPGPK
# [7] = molecular target: Ephrin type-A receptor 4 (Homo sapiens) (UniProt P54764); assay: Inhibition of human recombinant EphA4 at 500 nM in presence of ATP by radiometric assay relative to control
# Sequence of Ephrin type-A receptor 4 (Homo sapiens) (P54764 whole entry): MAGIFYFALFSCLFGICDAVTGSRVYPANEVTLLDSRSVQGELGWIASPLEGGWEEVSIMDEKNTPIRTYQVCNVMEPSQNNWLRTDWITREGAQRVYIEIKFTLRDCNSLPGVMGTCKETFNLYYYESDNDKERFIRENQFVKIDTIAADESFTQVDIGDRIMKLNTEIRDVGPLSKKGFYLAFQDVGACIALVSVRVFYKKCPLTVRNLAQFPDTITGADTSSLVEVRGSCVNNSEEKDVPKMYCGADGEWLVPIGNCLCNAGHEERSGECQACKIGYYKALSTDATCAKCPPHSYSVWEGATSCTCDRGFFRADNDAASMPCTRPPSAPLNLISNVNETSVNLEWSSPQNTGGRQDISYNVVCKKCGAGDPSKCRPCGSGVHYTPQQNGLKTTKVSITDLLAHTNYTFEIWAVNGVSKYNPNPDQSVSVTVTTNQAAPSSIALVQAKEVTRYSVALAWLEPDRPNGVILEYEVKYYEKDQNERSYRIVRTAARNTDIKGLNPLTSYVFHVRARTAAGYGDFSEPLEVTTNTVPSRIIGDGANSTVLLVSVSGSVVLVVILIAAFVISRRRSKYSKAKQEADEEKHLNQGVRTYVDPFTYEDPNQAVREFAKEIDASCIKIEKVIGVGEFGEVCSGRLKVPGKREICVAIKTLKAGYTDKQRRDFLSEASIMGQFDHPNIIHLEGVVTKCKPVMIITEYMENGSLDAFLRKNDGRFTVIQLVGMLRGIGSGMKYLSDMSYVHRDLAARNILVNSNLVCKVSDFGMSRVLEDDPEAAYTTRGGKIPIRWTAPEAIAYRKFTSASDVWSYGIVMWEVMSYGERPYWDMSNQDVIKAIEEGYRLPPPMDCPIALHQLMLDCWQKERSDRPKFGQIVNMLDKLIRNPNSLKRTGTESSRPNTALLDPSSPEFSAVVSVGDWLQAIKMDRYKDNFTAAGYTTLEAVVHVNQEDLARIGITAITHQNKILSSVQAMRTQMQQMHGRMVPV
# Sequence of Serine/threonine-protein kinase PLK3 (Homo sapiens) (Q9H4B4 whole entry, looked up): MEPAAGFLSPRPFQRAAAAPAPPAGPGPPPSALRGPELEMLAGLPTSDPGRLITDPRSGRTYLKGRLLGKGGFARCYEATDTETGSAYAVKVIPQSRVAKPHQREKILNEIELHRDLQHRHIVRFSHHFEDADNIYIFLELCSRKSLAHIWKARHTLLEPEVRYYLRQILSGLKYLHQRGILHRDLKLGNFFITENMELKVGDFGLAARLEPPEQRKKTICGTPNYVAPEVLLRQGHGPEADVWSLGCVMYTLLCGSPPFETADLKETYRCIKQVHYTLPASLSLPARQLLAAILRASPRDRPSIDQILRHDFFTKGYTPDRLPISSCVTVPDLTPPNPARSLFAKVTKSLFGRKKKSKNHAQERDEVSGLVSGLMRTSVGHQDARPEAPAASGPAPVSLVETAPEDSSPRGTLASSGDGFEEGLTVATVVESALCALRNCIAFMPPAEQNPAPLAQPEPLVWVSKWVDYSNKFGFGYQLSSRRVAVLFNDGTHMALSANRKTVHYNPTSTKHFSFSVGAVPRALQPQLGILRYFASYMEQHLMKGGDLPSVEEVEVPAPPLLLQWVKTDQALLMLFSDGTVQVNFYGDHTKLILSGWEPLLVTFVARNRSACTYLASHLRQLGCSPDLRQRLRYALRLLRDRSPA
structure (smiles),measurement,setting,value
O=C(N[C@@H](C1CC1)C(F)(F)F)c1cc(-c2cnn3cc(-c4ccc(F)cc4)cnc23)cs1,inhibition,[1],0%
same,inhibition,[2],3%
same,inhibition,[3],15%
same,fold change (FC),[4],0
CC(C)[C@H](NC(=O)c1cc(-c2cnn3cc(-c4ccc(OCCN5CCCCC5)cc4)cnc23)cs1)C(F)(F)F,inhibition,[5],26%
same,fold change (FC),[6],0
CNC(=O)c1ccccc1Oc1nc(Nc2cc(OC)c(OC)c(OC)c2)ncc1Br,inhibition,[7],15%
